# Assay results taken from ChEMBL document CHEMBL1152759, “Design, synthesis, and biological evaluation of novel quinoline derivatives as HIV-1 Tat-TAR interaction inhibitors” (Bioorg Med Chem, 2009).
# What was measured:
# [1] = Cytotoxicity against human CEM cells; assay type: cell-based; conditions: CEM (CCRF-CEM) cells, read-out: TC50 (the source's name)
# Outline: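 Uninfected CEM cells exposed to compound dilutions; TC50 is the concentration giving 50% inhibition of cell proliferation.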
# [2] = test system: Simian immunodeficiency virus; test: Antiviral activity against SIV in human CEM cells assessed as protection against virus-induced cytopathogenicity; assay type: functional, organism-based; conditions: CCRF-CEM
# Outline: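 SIV syncytium assay: CEM174 cells at 2 × 10^5 cells/ml infected with 100 TCID50 SIV per well, given dilutions of compound; 5 days at 37 °C, 5% CO2, humidified air. Giant (syncytium) cell formation scored microscopically. EC50 = concentration protecting cells from SIV cytopathogenicity by 50%.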
# [3] = Selectivity index, ratio of TC50 for human CEM cells to EC50 for SIV in human CEM cells
# Nucleic Acid = test: Inhibition of HIV1 Tat-TAR RNA interaction-mediated transactivation in human 293T cells assessed as CAT gene expression at 30 uM after 24 hrs by ELISA; values are per cent of control; conditions: Human immunodeficiency virus 1
SMILES,CC50 [1] [µM],EC50 [2] [µM],Ratio [3],"level, % of control (Nucleic Acid) [%]"
COC(=O)[C@H](CSC)NC(=O)c1cnc2ccccc2c1Cl,68.4,2.9,22,
COC(=O)[C@H](Cc1c[nH]c2ccccc12)NC(=O)c1cnc2ccccc2c1Cl,> 100,10,>19,
COC(=O)[C@H](C)NC(=O)c1cnc2ccccc2c1Cl,81.3,5.7,14,
COC(=O)[C@H](CO)NC(=O)c1cnc2ccc(F)cc2c1Cl,> 100,5.8,>17,
COC(=O)[C@H](CO)NC(=O)c1cnc2ccc(C)cc2c1Cl,> 100,11.6,>8.6,
CC[C@H](C)[C@H](NC(=O)c1cnc2ccccc2c1Cl)C(=O)OC,23.3,1.3,17,
COC(=O)[C@H](CO)NC(=O)c1cnc2cc(Cl)ccc2c1Cl,> 100,8.2,>12,
COC(=O)[C@H](CO)NC(=O)c1cnc2c(Cl)cccc2c1Cl,> 100,6.7,>15,
COC(=O)[C@H](CO)NC(=O)c1cnc2ccc(Cl)cc2c1Cl,> 100,12,>8.3,
COC(=O)CNC(=O)c1cnc2ccccc2c1Cl,> 100,5.4,>18,79
COC(=O)[C@H](CC(C)C)NC(=O)c1cnc2ccccc2c1Cl,49.1,9.4,5.2,
O=C(NCCO)c1c[nH]c2ccc(Oc3ccccc3)cc2c1=O,> 100,4.9,>20,
COC(=O)C[C@H](NC(=O)c1cnc2ccccc2c1Cl)C(=O)OC,,,,58.7
O=C(N[C@H](CO)Cc1ccccc1)c1cnc2ccccc2c1Cl,> 100,4,>25,
COC(=O)[C@H](Cc1ccccc1)NC(=O)c1cnc2ccccc2c1Cl,> 100,7.9,>13,
COC(=O)[C@@H](NC(=O)c1cnc2ccccc2c1Cl)C(C)C,17.6,5.6,3.1,
COC(=O)[C@H](CO)NC(=O)c1cnc2c(C)cccc2c1Cl,> 100,2.8,>36,

SMILES,CC50 [1] [µM],EC50 [2] [µM],Ratio [3],"level, % of control (Nucleic Acid) [%]"
Cn1cc(C(=O)NCCO)c(=O)c2ccccc21,> 100,8.7,>11,44.2
O=C(NCCCO)c1cnc2ccccc2c1Cl,> 100,6.6,>15,
C[C@@H](CO)NC(=O)c1cnc2ccccc2c1Cl,> 100,7,>14,
O=C(NCCO)c1c[nH]c2ccc(Cl)cc2c1=O,> 100,5.1,>19,
COC(=O)[C@@H](NC(=O)c1cnc2ccccc2c1Cl)[C@@H](C)O,> 100,7,>14,82.4
O=C(NCCO)c1cnc2ccccc2c1Cl,> 100,2.7,>37,
COC(=O)[C@H](CO)NC(=O)c1cnc2ccccc2c1Cl,> 100,1.1,>90,59.6
CCOC(=O)[C@H](CO)NC(=O)c1cnc2ccccc2c1Cl,> 100,4.7,>21,
O=C(NCCO)c1cn(CCO)c2ccccc2c1=O,> 100,7.3,>13,
O=C(NCCO)c1cn(Cc2ccccc2)c2ccccc2c1=O,> 100,6,>16,63.9
COC(=O)[C@H](CO)NC(=O)c1cnc2cc(C)ccc2c1Cl,59.6,4.7,13,53.3
COC(=O)[C@H](CO)NC(=O)c1cnc2c(F)cc(F)cc2c1Cl,> 100,8.8,>11,
CC(C)C[C@@H](CO)NC(=O)c1cnc2ccccc2c1Cl,> 100,7.9,>12,71.9
O=C(NCCO)c1c[nH]c2ccccc2c1=O,> 100,3.7,>27,
O=C(NCCO)c1cn(Cc2ccc(F)cc2)c2ccccc2c1=O,> 100,6.9,>14,
COC(=O)[C@@H](NC(=O)c1cnc2cc(C)ccc2c1Cl)[C@@H](C)O,> 100,13,>14,92.7
